# From ChEMBL document CHEMBL1275525, “Activity of hydroxyurea against Leishmania mexicana” (2008)
# The source made the active and inactive calls. The calls are words filed in the database; no cut-off is given here.
# Experiments:
# Leishmania mexicana [1] = test: Antileishmanial activity against Leishmania mexicana infected in BALB/c mouse macrophage assessed as growth inhibition at 0.01 ug/ml after 3 days by hemocytometer; assay type: functional; details: 72 h
# Outline: (§1)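 Peritoneal resident macrophages from male BALB/c mice (20-25 g) were pooled, washed, plated at 10^6 cells/ml, and left to adhere for 24 h at 32°C in 5% CO2. Adherent cells were infected with 10^7 mid-log amastigote-like forms for 48 h, then washed. Drug was given at 0.01-100 µg/ml for 3, 6, 9 or 12 days at 32°C. After removal, plates moved to 26°C; released promastigotes were hemacytometer-counted 6 days later. Inhibition = 100 x (Tc − Tp)/Tc; triplicate.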
# Leishmania mexicana [2] = test: Antileishmanial activity against Leishmania mexicana infected in BALB/c mouse macrophage assessed as growth inhibition at 0.1 ug/ml after 3 days by hemocytometer; assay type: functional; details: 72 h; outline: as §1
# Leishmania mexicana [3] = test: Antileishmanial activity against Leishmania mexicana MNYC/BZ/62/M379 promastigotes at 10 ug/ml after 48 hrs by hemocytometer; assay type: functional, organism-based
# Leishmania mexicana [4] = test: Antileishmanial activity against Leishmania mexicana MHOM/MX/00/Tab3 promastigotes assessed as survival rate after 6 days by hemocytometer; assay type: functional
# Outline: (§2)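 Promastigotes were grown cell-free at 26°C in DMEM with 10% heat-inactivated FCS, with drug at 0.01–100 µg/ml. Parasite density was counted by hemacytometer every other day, and the value was taken on day 6. Data were recorded in triplicate, and experiments were run four times.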
# Leishmania mexicana [5] = test: Antileishmanial activity against Leishmania mexicana promastigotes assessed as parasite burden at 10 ug/ml after 8 days by hemacytometer
# Leishmania mexicana [6] = test: Antileishmanial activity against Leishmania mexicana MNYC/BZ/62/M379 promastigotes measured on day 6 by hemocytometer; assay type: functional; details: MNYC/BZ/62/M379, 144 h, read-out: ED50 (the source's name)
# Outline: (§3)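 Promastigotes were cultured cell-free at 26°C in DMEM with 10% heat-inactivated FCS, with hydroxyurea at 0.01-100 µg/ml. Density was counted by hemacytometer every other day, and inhibition versus untreated control was taken on day 6 of culture.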
# Leishmania mexicana [7] = test: Antileishmanial activity against Leishmania mexicana infected in BALB/c mouse macrophage assessed as growth inhibition at 10 ug/ml after 12 days by hemocytometer; assay type: functional; details: 288 h; outline: as §1
# Leishmania mexicana [8] = test: Antileishmanial activity against Leishmania mexicana MNYC/BZ/62/M379 promastigotes at 100 ug/ml after 48 hrs by hemocytometer; assay type: functional, organism-based
# Leishmania mexicana [9] = test: Antileishmanial activity against Leishmania mexicana MHOM/MX/00/Tab3 promastigotes at 100 ug/ml after 48 hrs by hemocytometer; assay type: functional, organism-based
# Leishmania mexicana [10] = test: Antileishmanial activity against Leishmania mexicana infected in BALB/c mouse macrophage assessed as growth inhibition at 1 ug/ml after 12 days by hemocytometer; assay type: functional; details: 288 h; outline: as §1
# Leishmania mexicana [11] = test: Antileishmanial activity against Leishmania mexicana MHOM/MX/00/Tab3 infected in BALB/c mouse macrophage assessed as growth inhibition at 1 ug/ml after 6 days by hemocytometer; assay type: functional
# Outline: (§4)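 Resident peritoneal macrophages from male BALB/c mice were plated at 10^6 cells/ml and incubated for 24 h at 32°C in 5% CO2. Adherent cells were infected with 10^7 mid-log amastigote-like forms for 48 h at 32°C, then washed. Drug was applied for 6 days at 32°C, then replaced with drug-free medium and shifted to 26°C. Released promastigotes were counted by hemacytometer 6 days later, in triplicate. Inhibition = 100×(Tc−Tp)/Tc versus untreated.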
# Leishmania mexicana [12] = test: Antileishmanial activity against Leishmania mexicana infected in BALB/c mouse macrophage assessed as growth inhibition at 10 ug/ml after 3 days by hemocytometer; assay type: functional; details: 72 h; outline: as §1
# Leishmania mexicana [13] = test: Antileishmanial activity against Leishmania mexicana infected in BALB/c mouse macrophage assessed as growth inhibition at 1 ug/ml after 3 days by hemocytometer; assay type: functional; details: 72 h; outline: as §1
# Leishmania mexicana [14] = test: Antileishmanial activity against Leishmania mexicana MNYC/BZ/62/M379 infected in BALB/c mouse macrophage assessed as growth inhibition at 100 ug/ml after 6 days by hemocytometer; assay type: functional; details: MNYC/BZ/62/M379, 144 h; outline: as §1
# Leishmania mexicana [15] = test: Cell cycle arrest in Leishmania mexicana assessed as accumulation at G2/M phase at 100 ug/ml after 48 hrs by fluorescence-activated cell sorter; assay type: functional, organism-based
# Outline: (§5)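 Mid-log promastigotes were exposed 48 h at 26°C to 1, 10 or 100 µg/ml, washed in PBS with 0.02 M EDTA, and fixed in cold methanol for 24 h. They were then stained 20 min at 25°C with RNase I (50 µg/ml) and PI (25 µg/ml), kept on ice, and analysed by FACS for DNA content.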
# Leishmania mexicana [16] = test: Antileishmanial activity against Leishmania mexicana MNYC/BZ/62/M379 infected in BALB/c mouse macrophage assessed as growth inhibition at 1 ug/ml after 6 days by hemocytometer; assay type: functional; outline: as §4
# Leishmania mexicana [17] = test: Antileishmanial activity against Leishmania mexicana promastigotes assessed as parasite burden at 100 ug/ml after 8 days by hemacytometer
# Leishmania mexicana [18] = test: Antileishmanial activity against Leishmania mexicana MNYC/BZ/62/M379 infected in BALB/c mouse macrophage assessed as growth inhibition at 10 ug/ml after 6 days by hemocytometer; assay type: functional; outline: as §4
# Leishmania mexicana [19] = test: Antileishmanial activity against Leishmania mexicana infected in BALB/c mouse macrophage assessed as growth inhibition at 0.01 ug/ml after 12 days by hemocytometer; assay type: functional; details: 288 h; outline: as §1
# Leishmania mexicana [20] = test: Cell cycle arrest in Leishmania mexicana assessed as accumulation at G2/M phase at 10 ug/ml after 48 hrs by fluorescence-activated cell sorter; assay type: functional, organism-based; outline: as §5
# Leishmania mexicana [21] = test: Antileishmanial activity against Leishmania mexicana infected in BALB/c mouse macrophage assessed as growth inhibition at 100 ug/ml after 3 days by hemocytometer; assay type: functional, organism-based; outline: as §1
# Leishmania mexicana [22] = test: Antileishmanial activity against Leishmania mexicana MHOM/MX/00/Tab3 infected in BALB/c mouse macrophage assessed as growth inhibition at 10 ug/ml after 6 days by hemocytometer; assay type: functional; outline: as §4
# Leishmania mexicana [23] = test: Cell cycle arrest in Leishmania mexicana assessed as accumulation at G2/M phase at 1 ug/ml after 48 hrs by fluorescence-activated cell sorter; assay type: functional, organism-based; outline: as §5
# Leishmania mexicana [24] = test: Antileishmanial activity against Leishmania mexicana MHOM/MX/00/Tab3 promastigotes at 10 ug/ml after 48 hrs by hemocytometer; assay type: functional, organism-based
# Leishmania mexicana [25] = test: Antileishmanial activity against Leishmania mexicana MHOM/MX/00/Tab3 infected in BALB/c mouse macrophage measured on day 6 by hemocytometer; assay type: functional; details: MHOM/MX/00/Tab3, 144 h, read-out: ED50 (the source's name); outline: as §1
# Leishmania mexicana [26] = test: Antileishmanial activity against Leishmania mexicana promastigotes assessed as parasite burden at 1 ug/ml after 8 days by hemacytometer
# Leishmania mexicana [27] = test: Antileishmanial activity against Leishmania mexicana MHOM/MX/00/Tab3 infected in BALB/c mouse macrophage assessed as growth inhibition at 100 ug/ml after 6 days by hemocytometer; assay type: functional; details: MHOM/MX/00/Tab3, 144 h; outline: as §1
# Leishmania mexicana [28] = test: Antileishmanial activity against Leishmania mexicana infected in BALB/c mouse macrophage assessed as growth inhibition at 0.1 ug/ml after 12 days by hemocytometer; assay type: functional; details: 288 h; outline: as §1
# Leishmania mexicana [29] = test: Antileishmanial activity against Leishmania mexicana MNYC/BZ/62/M379 promastigotes assessed as survival rate after 6 days by hemocytometer; assay type: functional; outline: as §2
# Leishmania mexicana [30] = test: Antileishmanial activity against Leishmania mexicana MHOM/MX/00/Tab3 promastigotes measured on day 6 by hemocytometer; assay type: functional; details: MHOM/MX/00/Tab3, 144 h, read-out: ED50 (the source's name); outline: as §3
# Leishmania mexicana [31] = test: Antileishmanial activity against Leishmania mexicana MNYC/BZ/62/M379 infected in BALB/c mouse macrophage measured on day 6 by hemocytometer; assay type: functional; details: MNYC/BZ/62/M379, 144 h, read-out: ED50 (the source's name); outline: as §1
# Leishmania mexicana [32] = test: Antileishmanial activity against Leishmania mexicana MNYC/BZ/62/M379 infected in BALB/c mouse macrophage assessed as growth inhibition at 25 ug/ml after 6 days by hemocytometer; assay type: functional, organism-based
# Leishmania mexicana [33] = test: Antileishmanial activity against Leishmania mexicana MHOM/MX/00/Tab3 infected in BALB/c mouse macrophage assessed as growth inhibition at 25 ug/ml after 6 days by hemocytometer; assay type: functional, organism-based
compound,measurement,setting,value
NC(=O)NO [HYDROXYUREA],inhibition at 0.01 µg/mL,Leishmania mexicana [1],44%
same,inhibition at 0.1 µg/mL,Leishmania mexicana [2],72%
same,Activity,Leishmania mexicana [3],Active
same,Survival,Leishmania mexicana [4],3.1%
same,Activity,Leishmania mexicana [5],4.3 ×10⁶ /ml
same,EC50,Leishmania mexicana [6],0.05 µg/mL
same,inhibition at 10 µg/mL,Leishmania mexicana [7],98%
same,Activity,Leishmania mexicana [8],Active
same,Activity,Leishmania mexicana [9],Active
same,inhibition at 1 µg/mL,Leishmania mexicana [10],94%
same,inhibition at 1 µg/mL,"Leishmania mexicana [11]; MHOM/MX/00/Tab3, 144 h",96%
same,inhibition at 10 µg/mL,Leishmania mexicana [12],93%
same,inhibition at 1 µg/mL,Leishmania mexicana [13],87%
same,inhibition at 100 µg/mL,Leishmania mexicana [14],100%
same,Activity,Leishmania mexicana [15],Active
same,inhibition at 1 µg/mL,"Leishmania mexicana [16]; MNYC/BZ/62/M379, 144 h",94%
same,Activity,Leishmania mexicana [17],0 mL⁻¹
same,inhibition at 10 µg/mL,"Leishmania mexicana [18]; MNYC/BZ/62/M379, 144 h",100%
same,inhibition at 0.01 µg/mL,Leishmania mexicana [19],67%
same,Activity,Leishmania mexicana [20],Active
same,inhibition,Leishmania mexicana [21],Active
same,inhibition at 10 µg/mL,"Leishmania mexicana [22]; MHOM/MX/00/Tab3, 144 h",100%
same,Activity,Leishmania mexicana [23],inactive
same,Activity,Leishmania mexicana [24],Active
same,EC50,Leishmania mexicana [25],0.015 µg/mL
same,Activity,Leishmania mexicana [26],8.5 ×10⁶ /ml
same,inhibition at 100 µg/mL,Leishmania mexicana [27],100%
same,inhibition at 0.1 µg/mL,Leishmania mexicana [28],85%
same,Survival,Leishmania mexicana [29],11.6%
same,EC50,Leishmania mexicana [30],0.05 µg/mL
same,EC50,Leishmania mexicana [31],0.015 µg/mL
MEGLUMINE ANTIMONATE,inhibition,Leishmania mexicana [32],93%
same,inhibition,Leishmania mexicana [11],32%
same,inhibition,Leishmania mexicana [16],33%
same,inhibition,Leishmania mexicana [33],77%
same,inhibition,Leishmania mexicana [18],69%
same,inhibition,Leishmania mexicana [22],54%
